One data set deals with A-549. Nature of the data set: Cytotoxic activity, crystal violet staining. In kind it is cell-based, human. The conditions noted are these: read-out: IC50 A-549, A-549 cells, 72 hours incubation.
In data set [1] the test system is HT-29. In words: Cytotoxic activity, crystal violet staining. In kind it is cell-based, human. The conditions noted are these: read-out: IC50 HT-29, HT-29 cells, 72 hours incubation.
Another data set concerns MCF-7. In words: Cytotoxic activity, crystal violet staining. In kind it is cell-based, human. The settings on record: read-out: IC50 MCF-7, MCF-7 cells, 96 hours incubation.
Data set [2] deals with organoids from colon cancer tissues (CRC-PDTO1-4). In words: Patient-Derived Organoid cytotoxicity assay. In kind it is cell-based, human. Summed up: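 Patient-derived colorectal cancer tumor organoids (3D model) came from the C.R.O. biobank. Oxaliplatin, the standard treatment, served as positive control. Dose-response IC50 values were obtained per organoid line.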
Data set [3] relates to HT-29. The conditions noted are these: read-out: average IC50 in HT-29 colon cancer cells; literature value; cited from earlier work.
For data set [4], the target named is T1, recombinant human TrxR (TrxR1) (Homo sapiens, UniProt Q16881).
T1 sequence (Q16881 1-499 isoform Q16881-5): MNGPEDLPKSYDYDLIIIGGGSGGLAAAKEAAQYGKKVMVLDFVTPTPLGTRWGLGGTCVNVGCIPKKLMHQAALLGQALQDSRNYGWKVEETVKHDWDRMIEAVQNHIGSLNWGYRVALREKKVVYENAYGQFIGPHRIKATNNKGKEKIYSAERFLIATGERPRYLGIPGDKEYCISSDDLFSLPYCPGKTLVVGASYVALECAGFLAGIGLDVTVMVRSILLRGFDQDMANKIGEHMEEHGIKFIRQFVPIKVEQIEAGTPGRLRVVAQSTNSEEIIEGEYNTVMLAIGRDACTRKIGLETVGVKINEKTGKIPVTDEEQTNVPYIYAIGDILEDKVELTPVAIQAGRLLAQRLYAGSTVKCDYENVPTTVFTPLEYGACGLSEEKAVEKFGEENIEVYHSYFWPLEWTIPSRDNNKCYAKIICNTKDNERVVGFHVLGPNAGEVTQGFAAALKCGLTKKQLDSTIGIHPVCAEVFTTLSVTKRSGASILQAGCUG
In words: Thioredoxin reductase inhibition assay. In kind it is biochemical.

The next data set can be described thus: Stability in water. The conditions noted are these: 4 mg in DMSO-d6 (0.4 mL) diluted with D2O to 0.5 mL, 48 hours. In kind it is physicochemical.
The test system of data set [5] is A2780. Nature of the data set: Cytotoxicity on ovarian cancer cell line. In kind it is cell-based, human. The conditions noted are these: read-out: IC50 A2780.
For data set [6], the system named is organoids from HGSOC tissues (HGSOC-PDTO1-4). Nature of the data set: Patient-Derived Organoid cytotoxicity assay. In kind it is cell-based, human. The gist of the method:
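Patient-derived high-grade serous ovarian cancer tumor organoids (3D model) came from the C.R.O. biobank. Carboplatin, the standard treatment, served as positive control. Dose-response IC50 values were obtained per organoid line.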

In data set [7] the test system is A2780. The conditions noted are these: read-out: average IC50 in A2780 ovarian cancer cells; literature value; cited from earlier work.
Setting [8] is: read-out: IC50 CRC-PDTO1, organoid CRC-PDTO1, 96 hours of treatment.
The mark [9] stands for this setting: read-out: IC50 CRC-PDTO2, organoid CRC-PDTO2, 96 hours of treatment.
[10] abbreviates: read-out: IC50 CRC-PDTO3, organoid CRC-PDTO3, 96 hours of treatment.
[11] abbreviates: read-out: IC50 CRC-PDTO4, organoid CRC-PDTO4, 96 hours of treatment.
Where [12] appears, read: 50 μM for 96 hours, compared to non-treated controls.
[13] abbreviates: read-out: IC50 HGSOC-PDTO1, organoid HGSOC-PDTO1, 96 hours of treatment.
Setting [14] is: read-out: IC50 HGSOC-PDTO2, organoid HGSOC-PDTO2, 96 hours of treatment.
Where [15] appears, read: read-out: IC50 HGSOC-PDTO3, organoid HGSOC-PDTO3, 96 hours of treatment.
The mark [16] stands for this setting: read-out: IC50 HGSOC-PDTO4, organoid HGSOC-PDTO4, 96 hours of treatment.

Like-named read-outs stand apart in the source and are kept apart here. A value given as a limit tells only on which side of the number the result lay.

Usually IC50 stands for the concentration that inhibits the measured activity by half.

Take [Au(PPh3)Se(C6H5)] [1o]: the IC50 is 2.9 ± 0.4 µM with A-549, 2.8 ± 0.2 µM with HT-29 [1] and 1.7 ± 0.08 µM in the data set on MCF-7.

In the case of [Au(MeIPr)Se(C6H5)] [1g], the IC50 in the data set on A-549 came to 1.5 ± 0.3 µM; in the data set with HT-29 [1], 2.2 ± 0.5 µM; with MCF-7, 2.4 ± 0.5 µM.

As for `CC(C)c1cccc(C(C)C)c1N1CCN(c2c(C(C)C)cccc2C(C)C)[C]1=[Au][Se]c1ccccc1` [1b, [Au(SIPr)Se(C6H5)]], the IC50 in the data set on A-549, in the data set with HT-29 [1] and in the data set on MCF-7 was over 100 µM in each case.

`O=C1[O][Pt]2([NH][C@@H]3CCCC[C@H]3[NH]2)[O]C1=O` [Oxaliplatin, reference compound]: the IC50 in [2] (setting [8]) was 1.4 ± 0.9 µM; in data set [2] (setting [9]), 4 ± 1 µM; in data set [2] (setting [10]), over 100 µM; in data set [2] (setting [11]), over 100 µM; in the data set with HT-29 [3] it was 7 µM.

With `Cc1cc(C)c(N2CCN(c3c(C)cc(C)cc3C)[C]2=[Au][Se]c2ccccc2)c(C)c1` [1k, [Au(SIMes)Se(C6H5)]], the results for the IC50 in the data set on A-549, with HT-29 [1] and in the data set on MCF-7 were 6.3 ± 0.6 µM, 9.9 ± 0.3 µM and 4.4 ± 0.1 µM, respectively.

With `CC(C)c1cccc(C(C)C)c1-n1ccn(-c2c(C(C)C)cccc2C(C)C)[c]1=[Au][Se]c1ccccc1` [1a, [Au(IPr)Se(C6H5)]], the IC50 in the data set with A-549 turned out to be 4.5 ± 0.9 µM; in the data set with HT-29 [1], 3.1 ± 0.5 µM; in the data set with MCF-7, 3.6 ± 0.5 µM. For the same compound, in [4] (highest applied dosage of 100 μM), the “inhibition of the enzyme (TrxR1)” value is “did not show any inhibition”. Also, in the data set “Stability in water”, the stability in water result is on record as “No change”.

For `CC(C)c1cccc(C(C)C)c1-n1ccn(-c2c(C(C)C)cccc2C(C)C)[c]1=[Cu][Se]c1ccccc1` [1p, [Cu(IPr)Se(C6H5)]], the IC50 in the data set on A-549 was determined as 0.7 ± 0.1 µM; in the data set with HT-29 [1], 1 ± 0.3 µM; in the data set on MCF-7 it was 0.4 ± 0.3 µM.

For the compound `Cc1c(C)n(-c2c(C(C)C)cccc2C(C)C)[c](=[Au][Se]c2ccccc2)n1-c1c(C(C)C)cccc1C(C)C` [1d, [Au(IPr^Me)Se(C6H5)]], the IC50 with A-549 is over 100 µM; in the data set on HT-29 [1] it was over 100 µM; in the data set on MCF-7, 6.1 ± 0.3 µM.

[Au(MeIMes)Se(C6H5)] [1h]: the IC50 in the data set with A-549 is 4 ± 0.5 µM; in the data set with HT-29 [1] it was 4 ± 1 µM; in the data set with MCF-7 it was 3.4 ± 0.6 µM.

`CCC(CC)c1cccc(C(CC)CC)c1-n1ccn(-c2c(C(CC)CC)cccc2C(CC)CC)[c]1=[Au][Se]c1ccccc1` [1l, [Au(IPent)Se(C6H5)]]: the IC50 in the data set on A-549, in the data set with HT-29 [1] and with MCF-7 was over 100 µM in each case.

Take `CC(C)c1cccc(C(C)C)c1-n1ccn(-c2c(C(C)C)cccc2C(C)C)[c]1=[Ag][Se]c1ccccc1` [1q, [Ag(IPr)Se(C6H5)]]: the IC50 with A-549 came to 0.8 ± 0.1 µM; in the data set with HT-29 [1], 1.2 ± 0.3 µM; in the data set with MCF-7, 0.9 ± 0.2 µM.

With `CC(=O)OC[C@H]1O[C@@H]([S-])[C@H](OC(C)=O)[C@@H](OC(C)=O)[C@@H]1OC(C)=O.CCP(CC)CC.[Au+]` [Auranofin, reference compound], the IC50 was determined as 3.7 ± 0.4 µM with A-549, 4.9 ± 0.5 µM with HT-29 [1] and 1.5 ± 0.2 µM in the data set with MCF-7.

In the case of [Au(MonoIPent)Se(C6H5)] [1m], the IC50 turned out to be 0.27 ± 0.03 µM with A-549; 0.35 ± 0.05 µM in the data set on HT-29 [1]; 0.27 ± 0.04 µM in the data set on MCF-7; 0.4 ± 0.1 µM in the data set with A2780 [5]; 13 ± 9 µM in [2] (setting [8]); 6 ± 2 µM in [2] (setting [9]). The IC50 in [2] (setting [10]) came to 3.4 ± 0.5 µM; in data set [2] (setting [11]), 9 ± 5 µM; in data set [6] (setting [13]), 17 ± 8 µM; in [6] (setting [14]), 4 ± 2 µM; in data set [6] (setting [15]), 6 ± 2 µM; in [6] (setting [16]), 7 ± 5 µM. Besides, the IC50 in [4] (read-out: TrxR inhibition average IC50, recombinant human TrxR, 75 min at 37 °C) came to 0.18 ± 0.05 µM. Further, the “brightfield appearance of CRC PDTOs after treatment” value in data set [2] (setting [12]) is “visible reductions in organoid size, density, and structural integrity”. The “brightfield appearance of HGSOC PDTOs after treatment” value in [6] (setting [12]) was “visible reductions in organoid size, density, and structural integrity”. Moreover, the stability in water result in “Stability in water” is “No change”.

Regarding [Au(IPr)Se(C6H4CF3)] [2a], the IC50 was determined as 55 ± 10 µM in the data set with A-549, 88 ± 8 µM in the data set on HT-29 [1] and 48 ± 5 µM in the data set with MCF-7.

On to [Au(ImPyIPr)Se(C6H5)] [1i], for which the figures for the IC50 with A-549, with HT-29 [1] and in the data set with MCF-7 were 5.97 ± 0.08 µM, 12.6 ± 0.8 µM and 4.3 ± 0.4 µM, respectively.

Consider `Cc1cc(C(c2ccccc2)c2ccccc2)c(-n2ccn(-c3c(C(c4ccccc4)c4ccccc4)cc(C)cc3C(c3ccccc3)c3ccccc3)[c]2=[Au][Se]c2ccccc2)c(C(c2ccccc2)c2ccccc2)c1` [1c, [Au(IPr*)Se(C6H5)]], for which the IC50 with A-549, in the data set on HT-29 [1] and with MCF-7 was over 100 µM throughout.

As for `N.N.O=C([O-])C1(C(=O)[O-])CCC1.[Pt+2]` [Carboplatin, reference compound], the IC50 in data set [6] (setting [13]) is 3.5 ± 0.7 µM; in [6] (setting [14]), 3 ± 1 µM; in data set [6] (setting [15]), over 100 µM; in data set [6] (setting [16]), over 100 µM; with A2780 [7], 8 µM.

`N.N.[Cl][Pt][Cl]` [Cisplatin, reference compound]: the IC50 in the data set on A-549 was 3 ± 0.4 µM; with HT-29 [1] it was 7 ± 0.5 µM; with MCF-7, 5.3 ± 0.8 µM; with A2780 [5], 1 µM.

Turning to [Au(BzIPr)Se(C6H5)] [1f], the half-inhibitory concentration (IC50) turned out to be 0.32 ± 0.04 µM with A-549, 1.08 ± 0.05 µM in the data set with HT-29 [1] and 1.9 ± 0.4 µM in the data set with MCF-7.
